We go through 1 compound from ChEMBL document CHEMBL4330076, “Quinazolin-2,4-dione-Based Hydroxamic Acids as Selective Histone Deacetylase-6 Inhibitors for Treatment of Non-Small Cell Lung Cancer” (J Med Chem, 2019).

Each structure is given as a SMILES string. pKi: −log10 of the molar value.

Data set [1] has as its system A549. The data set can be described thus: Induction of apoptosis in human A549 cells assessed as early apoptotic cells at 4 uM after 24 hrs in presence of paclitaxel by Annexin V/propidium iodide staining-based flow cytometric analysis (reference value: 1.2%). The class given is functional. For orientation: A flow cytometer gives signals particle by particle.
Data set [2] in a line: Ratio of compound AUC (0 to 24 hrs) to ACY-1215 AUC (0 to 24 hrs) in C57BL/6 mouse kidney at 40 mg/kg, po administered via gavage by LC-MS/MS analysis. The class given is ADME, organism-based. Particulars: in vivo.
Data set [3] in a line: Drug metabolism in C57BL/6 mouse liver assessed as hydrolysis metabolite formation at 40 mg/kg, po administered via gavage by LC-MS/MS analysis. The class given is ADME, organism-based. Particulars: in vivo.
Data set [4] is described as follows: AUC (0 to 24 hrs) in C57BL/6 mouse lung at 40 mg/kg, po administered via gavage by LC-MS/MS analysis. The class given is ADME, organism-based. Also noted: time < 24 hr, dose 40 mg/kg, route oral. Conditions: in vivo.
Data set [5] relates to Lewis lung carcinoma cell line. Kind of data set: Cytotoxicity against mouse LL/2 cells at 4 uM after 72 hrs by MTT assay relative to control. The class given is functional. Summed up: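 Mouse LL/2 cells treated with inhibitor alone or combined with paclitaxel for 3 days. Viability measured by MTT assay relative to untreated control.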
(In general: Tetrazolium assays rely on reduction of a dye to a coloured formazan, in cell work by metabolically active cells.)

Data set [6] concerns Lewis lung carcinoma cell line. The data set can be described thus: Antitumor activity against mouse LL/2 cells implanted in C57BL/6 mouse assessed as tumor growth inhibition at 20 mg/kg, po qd administered for 21 consecutive days co-administered with paclitaxel at 10 mg/kg, ip qd administered for 5 days relative to control. The class given is functional.
Data set [7] in a line: Ratio of compound AUC (0 to 24 hrs) to ACY-1215 AUC (0 to 24 hrs) in C57BL/6 mouse lung at 40 mg/kg, po administered via gavage by LC-MS/MS analysis. The class given is ADME, organism-based. Particulars: in vivo.
The target of data set [8] is T1, Protein deacetylase HDAC6 (Homo sapiens, UniProt Q9UBN7).
T1 sequence (Q9UBN7 whole entry): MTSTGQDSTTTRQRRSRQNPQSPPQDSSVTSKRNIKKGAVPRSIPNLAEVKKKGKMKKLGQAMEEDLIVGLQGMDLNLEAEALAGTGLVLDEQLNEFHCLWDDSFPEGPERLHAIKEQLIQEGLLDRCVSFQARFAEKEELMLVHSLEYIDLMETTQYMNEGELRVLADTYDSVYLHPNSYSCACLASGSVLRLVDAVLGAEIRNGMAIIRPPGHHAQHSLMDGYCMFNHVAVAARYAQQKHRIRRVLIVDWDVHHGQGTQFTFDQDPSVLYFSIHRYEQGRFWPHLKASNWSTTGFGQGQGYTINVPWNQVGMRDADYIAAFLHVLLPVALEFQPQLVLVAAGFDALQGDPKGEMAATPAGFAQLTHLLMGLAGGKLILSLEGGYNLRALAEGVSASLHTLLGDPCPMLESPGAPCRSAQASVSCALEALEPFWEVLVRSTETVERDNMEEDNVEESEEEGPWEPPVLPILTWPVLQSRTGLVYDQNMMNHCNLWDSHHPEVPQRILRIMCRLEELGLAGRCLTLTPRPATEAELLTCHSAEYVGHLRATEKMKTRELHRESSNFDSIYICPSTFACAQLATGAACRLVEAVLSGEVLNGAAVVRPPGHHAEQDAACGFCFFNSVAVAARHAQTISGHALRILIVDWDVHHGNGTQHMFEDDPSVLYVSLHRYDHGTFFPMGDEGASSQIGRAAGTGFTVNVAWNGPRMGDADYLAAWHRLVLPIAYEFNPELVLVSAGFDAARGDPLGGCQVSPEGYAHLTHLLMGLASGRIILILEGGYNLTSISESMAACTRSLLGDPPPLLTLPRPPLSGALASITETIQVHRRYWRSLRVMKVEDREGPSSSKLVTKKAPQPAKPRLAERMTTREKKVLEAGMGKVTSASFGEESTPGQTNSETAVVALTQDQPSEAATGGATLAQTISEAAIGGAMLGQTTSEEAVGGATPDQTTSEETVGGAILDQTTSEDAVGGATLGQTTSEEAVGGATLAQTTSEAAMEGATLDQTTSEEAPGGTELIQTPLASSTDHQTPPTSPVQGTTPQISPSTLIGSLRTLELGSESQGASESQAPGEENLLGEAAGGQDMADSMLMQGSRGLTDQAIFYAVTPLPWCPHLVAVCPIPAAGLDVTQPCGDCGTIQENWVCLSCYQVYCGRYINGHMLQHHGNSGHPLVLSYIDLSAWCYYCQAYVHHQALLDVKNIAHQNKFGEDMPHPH
The data set can be described thus: Competitive inhibition of human full-length recombinant HDAC6 expressed in baculovirus infected Sf9 insect cells using Boc-Lys (Ac)-AMC as substrate preincubated for 10 mins followed by substrate addition and measured after 30 mins by fluorescence assay.

Data set [9] has as its system A549. Kind of data set: Induction of apoptosis in human A549 cells assessed as necrotic cells at 4 uM after 24 hrs in presence of paclitaxel by Annexin V/propidium iodide staining-based flow cytometric analysis (reference value: 1.1%). The class given is functional.
Data set [10] in a line: Drug uptake in C57BL/6 mouse lung at 40 mg/kg, po administered via gavage co-administered with paclitaxel at 10 mg/kg, ip by LC-MS/MS analysis. The class given is ADME, organism-based. Conditions: in vivo.

In the case of `O=C(NO)c1ccc(Cn2c(=O)n(CCc3ccccc3)c(=O)c3ccccc32)cc1`, the values for the Activity in data set [1], in data set [5] and in [9] were 5.4%, 10% and 0.5%, respectively. The “Ratio AUC” value in data set [2] is recorded as 0.8; in [7], 2.1. Moreover, in data set [3], the Drug metabolism result is given as “Metabolite_Detected”. This compound also yielded an AUC in data set [4] of 1335 ng·h/g. In data set [6], the TGI – broadly, the reduction of tumour growth relative to the control group – was found to be 67.5%. For the same compound, the pKi (commonly −log10 of the Ki, conventionally taken in molar units) in data set [8] is 8.80. In [10], the Drug uptake was 331 ng/g.
